Values after ≈ are worked out from the molar mass of the structure shown.
How the values were obtained:
Assay type in all cases: functional
Leishmania donovani [1] = assay: Decrease in LdRoS3 gene expression in Leishmania donovani K498 by RT-PCR method
In short: (§1)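 VL field isolates of L. donovani. Transcript levels of LdMT or LdRos3 were measured by real-time RT-PCR with SYBR green and analysed by the 2−ΔΔCt method. The expression index is the ratio of gene expression to that of the standard L. donovani strain LdAG83, and a decrease is relative to LdAG83. Values are means of three independent experiments.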

Leishmania donovani [2] = assay: Antimicrobial activity against Leishmania donovani K516 amastigote; settings: read-out: ED50 (the source's name)
Leishmania donovani [3] = assay: Decrease in LdMT gene expression in Leishmania donovani K435 by RT-PCR method; in short: as §1
Leishmania donovani [4] = assay: Decrease in LdMT gene expression in Leishmania donovani K59M20 by RT-PCR method
In short: (§2)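 MIL-resistant M20 parasites were generated by raising the MIL concentration stepwise up to 20 μg/ml. LdMT or LdRos3 expression was quantified by real-time RT-PCR (SYBR green, 2−ΔΔCt method) and reported as an expression index, the ratio to the standard strain LdAG83. A decrease is relative to LdAG83. Values are means of three independent experiments.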

Leishmania donovani [5] = assay: Decrease in LdMT gene expression in Leishmania donovani K135 by RT-PCR method
In short: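 LdMT transcript levels were measured by real-time RT-PCR with SYBR green and analysed by the 2−ΔΔCt method. They are expressed as an expression index, the ratio relative to reference strain LdAG83, and are the mean of three independent experiments.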

Leishmania donovani [6] = assay: Antimicrobial activity against Leishmania donovani K429 promastigote; settings: read-out: ED50 (the source's name)
Leishmania donovani [7] = assay: Decrease in LdRoS3 gene expression in Leishmania donovani K59 by RT-PCR method; in short: as §1
Leishmania donovani [8] = assay: Decrease in LdRoS3 gene expression in Leishmania donovani K516 by RT-PCR method; in short: as §1
Leishmania donovani [9] = assay: Antimicrobial activity against Leishmania donovani K111 promastigote; settings: read-out: ED50 (the source's name)
Leishmania donovani [10] = assay: Antimicrobial activity against Leishmania donovani K131 amastigote; settings: read-out: ED50 (the source's name)
Leishmania donovani [11] = assay: Antimicrobial activity against Leishmania donovani K417M20 promastigote; settings: read-out: ED50 (the source's name)
Leishmania donovani [12] = assay: Antimicrobial activity against Leishmania donovani K80 amastigote; settings: read-out: ED50 (the source's name)
Leishmania donovani [13] = assay: Antimicrobial activity against Leishmania donovani K439 amastigote; settings: read-out: ED50 (the source's name)
Leishmania donovani [14] = assay: Decrease in LdRoS3 gene expression in Leishmania donovani K80 by RT-PCR method; in short: as §1
Leishmania donovani [15] = assay: Antimicrobial activity against Leishmania donovani K59M20 amastigote; settings: read-out: ED50 (the source's name)
Leishmania donovani [16] = assay: Antimicrobial activity against Leishmania donovani K417 amastigote; settings: read-out: ED50 (the source's name)
Leishmania donovani [17] = assay: Antimicrobial activity against Leishmania donovani K216 promastigote; settings: read-out: ED50 (the source's name)
Leishmania donovani [18] = assay: Antimicrobial activity against Leishmania donovani K111 amastigote; settings: read-out: ED50 (the source's name)
Leishmania donovani [19] = assay: Antimicrobial activity against Leishmania donovani K149 promastigote; settings: read-out: ED50 (the source's name)
Leishmania donovani [20] = assay: Decrease in LdRoS3 gene expression in Leishmania donovani K133 by RT-PCR method; in short: as §1
Leishmania donovani [21] = assay: Decrease in LdRoS3 gene expression in Leishmania donovani K439 by RT-PCR method; in short: as §1
Leishmania donovani [22] = assay: Decrease in LdRoS3 gene expression in Leishmania donovani K192 by RT-PCR method; in short: as §1
Leishmania donovani [23] = assay: Decrease in LdMT gene expression in Leishmania donovani K59 by RT-PCR method; in short: as §1
Leishmania donovani [24] = assay: Antimicrobial activity against Leishmania donovani K509 promastigote; settings: read-out: ED50 (the source's name)
Leishmania donovani [25] = assay: Antimicrobial activity against Leishmania donovani K135 amastigote; settings: read-out: ED50 (the source's name)
Leishmania donovani [26] = assay: Antimicrobial activity against Leishmania donovani K133 promastigote; settings: read-out: ED50 (the source's name)
Leishmania donovani [27] = assay: Decrease in LdMT gene expression in Leishmania donovani K216 by RT-PCR method; in short: as §1
Leishmania donovani [28] = assay: Antimicrobial activity against Leishmania donovani K132 amastigote; settings: read-out: ED50 (the source's name)
Leishmania donovani [29] = assay: Antimicrobial activity against Leishmania donovani K251 amastigote; settings: read-out: ED50 (the source's name)
Leishmania donovani [30] = assay: Antimicrobial activity against Leishmania donovani K439 promastigote; settings: read-out: ED50 (the source's name)
Leishmania donovani [31] = assay: Antimicrobial activity against Leishmania donovani K132 promastigote; settings: read-out: ED50 (the source's name)
Leishmania donovani [32] = assay: Decrease in LdRoS3 gene expression in Leishmania donovani K111 by RT-PCR method; in short: as §1
Leishmania donovani [33] = assay: Antimicrobial activity against Leishmania donovani K509 amastigote; settings: read-out: ED50 (the source's name)
Leishmania donovani [34] = assay: Antimicrobial activity against Leishmania donovani K481 amastigote; settings: read-out: ED50 (the source's name)
Leishmania donovani [35] = assay: Antimicrobial activity against Leishmania donovani K135 promastigote; settings: read-out: ED50 (the source's name)
Leishmania donovani [36] = assay: Decrease in LdMT gene expression in Leishmania donovani K417 by RT-PCR method; in short: as §1
Leishmania donovani [37] = assay: Antimicrobial activity against Leishmania donovani K417M20 amastigote; settings: read-out: ED50 (the source's name)
Leishmania donovani [38] = assay: Decrease in LdRoS3 gene expression in Leishmania donovani K417M20 by RT-PCR method; in short: as §2
Leishmania donovani [39] = assay: Antimicrobial activity against Leishmania donovani K481 promastigote; settings: read-out: ED50 (the source's name)
Leishmania donovani [40] = assay: Decrease in LdRoS3 gene expression in Leishmania donovani K59M20 by RT-PCR method; in short: as §2
Leishmania donovani [41] = assay: Decrease in LdRoS3 gene expression in Leishmania donovani K417 by RT-PCR method; in short: as §1

EC50 (Leishmania donovani [2]): 2.02 µg/mL (≈ 4.96 µM)
EC50 (Leishmania donovani [6]): 1.26 µg/mL (≈ 3.09 µM)
EC50 (Leishmania donovani [9]): 0.47 µg/mL (≈ 1.15 µM)
EC50 (Leishmania donovani [10]): 0.51 µg/mL (≈ 1.25 µM)
EC50 (Leishmania donovani [11]): > 15 µg/mL
EC50 (Leishmania donovani [12]): 1.32 µg/mL (≈ 3.24 µM)
EC50 (Leishmania donovani [13]): 1.07 µg/mL (≈ 2.63 µM)
EC50 (Leishmania donovani [15]): > 15 µg/mL
EC50 (Leishmania donovani [16]): 1.9 µg/mL (≈ 4.66 µM)
EC50 (Leishmania donovani [17]): 0.76 µg/mL (≈ 1.86 µM)
EC50 (Leishmania donovani [18]): 0.85 µg/mL (≈ 2.09 µM)
EC50 (Leishmania donovani [19]): 1.56 µg/mL (≈ 3.83 µM)
EC50 (Leishmania donovani [24]): 1.94 µg/mL (≈ 4.76 µM)
EC50 (Leishmania donovani [25]): 0.72 µg/mL (≈ 1.77 µM)
EC50 (Leishmania donovani [26]): 0.83 µg/mL (≈ 2.04 µM)
EC50 (Leishmania donovani [28]): 0.48 µg/mL (≈ 1.18 µM)
EC50 (Leishmania donovani [29]): 1.59 µg/mL (≈ 3.9 µM)
EC50 (Leishmania donovani [30]): 0.87 µg/mL (≈ 2.13 µM)
EC50 (Leishmania donovani [31]): 0.53 µg/mL (≈ 1.3 µM)
EC50 (Leishmania donovani [33]): 2.16 µg/mL (≈ 5.3 µM)
EC50 (Leishmania donovani [34]): 2.32 µg/mL (≈ 5.69 µM)
EC50 (Leishmania donovani [35]): 0.86 µg/mL (≈ 2.11 µM)
EC50 (Leishmania donovani [37]): > 15 µg/mL
EC50 (Leishmania donovani [39]): 1.9 µg/mL (≈ 4.66 µM)
SMILES: CCCCCCCCCCCCCCCCOP(=O)([O-])OCC[N+](C)(C)C [MILTEFOSINE]
fold change (FC) (Leishmania donovani [1]): 7.63
fold change (FC) (Leishmania donovani [3]): 2.67
fold change (FC) (Leishmania donovani [4]): 13.33
fold change (FC) (Leishmania donovani [5]): 2.86
fold change (FC) (Leishmania donovani [7]): 4.06
fold change (FC) (Leishmania donovani [8]): 83.33
fold change (FC) (Leishmania donovani [14]): 1.71
fold change (FC) (Leishmania donovani [20]): 4.52
fold change (FC) (Leishmania donovani [21]): 3.12
fold change (FC) (Leishmania donovani [22]): 1.9
fold change (FC) (Leishmania donovani [23]): 2.84
fold change (FC) (Leishmania donovani [27]): 1.4
fold change (FC) (Leishmania donovani [32]): 5.26
fold change (FC) (Leishmania donovani [36]): 1.88
fold change (FC) (Leishmania donovani [38]): 100
fold change (FC) (Leishmania donovani [40]): 100
fold change (FC) (Leishmania donovani [41]): 5.02

— ChEMBL document CHEMBL1629601, “In vitro susceptibility of field isolates of Leishmania donovani to Miltefosine and amphotericin B: correlation with sodium antimony gluconate susceptibility and implications for treatment in areas of endemicity” (2009)
